In ChEMBL document CHEMBL1275420, “Transfer of embB codon 306 mutations into clinical Mycobacterium tuberculosis strains alters susceptibility to ethambutol, isoniazid, and rifampin” (2008):
In brackets after ≈: the same amount, converted by molar mass. Activity calls are given as the source filed them. The rule behind the calls is not given here.

Experiments:
[1] = system: Mycobacterium tuberculosis; experiment: Antimycobacterial activity against Mycobacterium tuberculosis isolate NJT210 expressing embB codon 306 ATA mutant at 37 degC after 10 to 11 days by radiometric Bactec 460TB method; assay type: functional
[2] = system: Mycobacterium tuberculosis; experiment: Antimycobacterial activity against ethambutol resistant Mycobacterium tuberculosis isolate NJT210EMB-R-C3 assessed as bacterial colony formation at 37 degC after 10 to 11 days by radiometric Bactec 460TB method; assay type: functional
[3] = system: Mycobacterium tuberculosis; experiment: Antimycobacterial activity against rifampin, ethambutol resistant Mycobacterium tuberculosis isolate NJT30167 expressing embB codon 306 ATG mutant at 37 degC after 3 to 4 weeks by radiometric Bactec 460TB method; assay type: functional
[4] = system: Mycobacterium tuberculosis; experiment: Antimycobacterial activity against rifampin, ethambutol resistant Mycobacterium tuberculosis isolate 30167 at 37 degC after 3 to 4 weeks by radiometric Bactec 460TB method; assay type: functional
[5] = system: Mycobacterium tuberculosis; experiment: Antimycobacterial activity against Mycobacterium tuberculosis isolate NJT210 expressing embB codon 306 GTG mutant at 37 degC after 10 to 11 days by radiometric Bactec 460TB method; assay type: functional
[6] = system: Mycobacterium tuberculosis; experiment: Antimycobacterial activity against Mycobacterium tuberculosis isolate NJT210 expressing embB codon 306 CTG-ATG mutant at 37 degC after 10 to 11 days by radiometric Bactec 460TB method; assay type: functional
[7] = system: Mycobacterium tuberculosis; experiment: Antimycobacterial activity against ethambutol resistant Mycobacterium tuberculosis isolate NJT210EMB-R-C2 assessed as bacterial colony formation at 37 degC after 10 to 11 days by radiometric Bactec 460TB method; assay type: functional
[8] = system: Mycobacterium tuberculosis; experiment: Antimycobacterial activity against Mycobacterium tuberculosis isolate NJT210 expressing embB codon 306 CTG mutant assessed as bacterial growth rate at 0.04 ug/ml by radiometric Bactec 460TB method; assay type: functional, organism-based
How it was run: (§1)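 Sub-MIC growth curves in Bactec 12B vials with isoniazid (strain 210 vs NJT210CTG also rifampin) at several sub-MIC levels. The daily growth index was followed. No-drug controls were inoculated at 1:100 dilution. Values are means and standard deviations of three independent experiments.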

[9] = system: Mycobacterium tuberculosis; experiment: Antimycobacterial activity against isoniazid, rifampin, ethambutol resistant Mycobacterium tuberculosis isolate NJT5310 expressing embB codon 306 ATG-CTG mutant at 37 degC after 3 to 4 weeks by radiometric Bactec 460TB method; assay type: functional
[10] = system: Mycobacterium tuberculosis; experiment: Antimycobacterial activity against ethambutol resistant Mycobacterium tuberculosis isolate NJT210EMB-R-C1 assessed as bacterial colony formation at 37 degC after 10 to 11 days by radiometric Bactec 460TB method; assay type: functional
[11] = system: Mycobacterium tuberculosis; experiment: Antimycobacterial activity against isoniazid, rifampin, ethambutol resistant Mycobacterium tuberculosis isolate NJT5310 expressing embB codon 306 ATG-ATA mutant at 37 degC after 3 to 4 weeks by radiometric Bactec 460TB method; assay type: functional
[12] = system: Mycobacterium tuberculosis; experiment: Antimycobacterial activity against isoniazid, rifampin, ethambutol resistant Mycobacterium tuberculosis isolate NJT5310 expressing embB codon 306 ATG-GTG mutant at 37 degC after 3 to 4 weeks by radiometric Bactec 460TB method; assay type: functional
[13] = system: Mycobacterium tuberculosis; experiment: Antimycobacterial activity against isoniazid, rifampin, ethambutol resistant Mycobacterium tuberculosis isolate NJT5310 expressing embB codon 306 ATG mutant at 37 degC after 3 to 4 weeks by radiometric Bactec 460TB method; assay type: functional
[14] = system: Mycobacterium tuberculosis; experiment: Antimycobacterial activity against Mycobacterium tuberculosis isolate NJT210 expressing embB codon 306 ATC mutant at 37 degC after 10 to 11 days by radiometric Bactec 460TB method; assay type: functional
[15] = system: Mycobacterium tuberculosis; experiment: Antimycobacterial activity against Mycobacterium tuberculosis isolate NJT210 expressing embB codon 306 CTG mutant at 37 degC after 10 to 11 days by radiometric Bactec 460TB method; assay type: functional
[16] = system: Mycobacterium tuberculosis; experiment: Antimycobacterial activity against Mycobacterium tuberculosis isolate NJT210 expressing embB codon 306 ATC-ATG mutant at 37 degC after 10 to 11 days by radiometric Bactec 460TB method; assay type: functional
[17] = system: Mycobacterium tuberculosis; experiment: Antimycobacterial activity against isoniazid, rifampin, ethambutol resistant Mycobacterium tuberculosis isolate NJT5310 expressing embB codon 306 ATG-ATC mutant at 37 degC after 3 to 4 weeks by radiometric Bactec 460TB method; assay type: functional
[18] = system: Mycobacterium tuberculosis; experiment: Antimycobacterial activity against isoniazid, rifampin, ethambutol resistant Mycobacterium tuberculosis isolate 5310 at 37 degC after 3 to 4 weeks by radiometric Bactec 460TB method; assay type: functional
[19] = system: Mycobacterium tuberculosis; experiment: Antimycobacterial activity against Mycobacterium tuberculosis isolate NJT210 expressing embB codon 306 CTG mutant assessed as bacterial growth rate at 0.03 ug/ml by radiometric Bactec 460TB method; assay type: functional, organism-based; how it was run: as §1
[20] = system: Mycobacterium tuberculosis; experiment: Antimycobacterial activity against ethambutol-susceptible and rifampin-resistant Mycobacterium tuberculosis isolate NJT30167 expressing embB codon 306 ATG assessed as bacterial growth rate at sub MIC compound concentration by radiometric Bactec 460TB method; assay type: functional, organism-based; how it was run: as §1
[21] = system: Mycobacterium tuberculosis; experiment: Antimycobacterial activity against rifampin, ethambutol resistant Mycobacterium tuberculosis isolate A2558 at 37 degC after 3 to 4 weeks by radiometric Bactec 460TB method; assay type: functional
[22] = system: Mycobacterium tuberculosis; experiment: Antimycobacterial activity against rifampin, ethambutol resistant Mycobacterium tuberculosis isolate 5041 at 37 degC after 3 to 4 weeks by radiometric Bactec 460TB method; assay type: functional

Q: Which results are given for `NNC(=O)c1ccncc1` [ISONIAZID]?
A: MIC [1]: 0.05 µg/mL (≈ 0.365 µM); MIC [2]: 0.05 µg/mL (≈ 0.365 µM); MIC [3]: 0.07 µg/mL (≈ 0.51 µM); MIC [4]: 0.07 µg/mL (≈ 0.51 µM); MIC [5]: 0.05 µg/mL (≈ 0.365 µM); MIC [6]: 0.05 µg/mL (≈ 0.365 µM); MIC [7]: 0.05 µg/mL (≈ 0.365 µM); Activity [8]: inactive; MIC [9]: 2.5 µg/mL (≈ 18.2 µM); MIC [10]: 0.05 µg/mL (≈ 0.365 µM); MIC [11]: 2.5 µg/mL (≈ 18.2 µM); MIC [12]: 2.5 µg/mL (≈ 18.2 µM); MIC [13]: 2.5 µg/mL (≈ 18.2 µM); MIC [14]: 0.05 µg/mL (≈ 0.365 µM); MIC [15]: 0.05 µg/mL (≈ 0.365 µM); MIC [16]: 0.05 µg/mL (≈ 0.365 µM); MIC [17]: 2.5 µg/mL (≈ 18.2 µM); MIC [18]: 2.5 µg/mL (≈ 18.2 µM); Activity [19]: inactive; Activity [20]: Active

Q: Which results are given for `CC[C@@H](CO)NCCN[C@@H](CC)CO` [ETHAMBUTOL]?
A: MIC [1]: 7 µg/mL (≈ 34.3 µM); MIC [2]: 8 µg/mL (≈ 39.2 µM); MIC [3]: 3 µg/mL (≈ 14.7 µM); MIC [4]: 20 µg/mL (≈ 97.9 µM); MIC [5]: 14 µg/mL (≈ 68.5 µM); MIC [6]: 2 µg/mL (≈ 9.79 µM); MIC [7]: 14 µg/mL (≈ 68.5 µM); MIC [9]: 20 µg/mL (≈ 97.9 µM); MIC [10]: 14 µg/mL (≈ 68.5 µM); MIC [11]: 16 µg/mL (≈ 78.3 µM); MIC [12]: 28 µg/mL (≈ 137 µM); MIC [21]: 5 µg/mL (≈ 24.5 µM); MIC [13]: 3 µg/mL (≈ 14.7 µM); MIC [14]: 7 µg/mL (≈ 34.3 µM); MIC [15]: 8.5 µg/mL (≈ 41.6 µM); MIC [16]: 2 µg/mL (≈ 9.79 µM); MIC [22]: 8 µg/mL (≈ 39.2 µM); MIC [17]: 16 µg/mL (≈ 78.3 µM); MIC [18]: 28 µg/mL (≈ 137 µM)

Q: Which results are given for `CO[C@H]1/C=C/O[C@@]2(C)Oc3c(C)c(O)c4c(O)c(c(/C=N/N5CCN(C)CC5)c(O)c4c3C2=O)NC(=O)/C(C)=C\C=C\[C@H](C)[C@H](O)[C@@H](C)[C@@H](O)[C@@H](C)[C@H](OC(C)=O)[C@@H]1C` [RIFAMPIN]?
A: MIC [1]: 0.05 µg/mL (≈ 0.0608 µM); MIC [2]: 0.05 µg/mL (≈ 0.0608 µM); MIC [3]: >240 µg/mL; MIC [4]: > 240 µg/mL; MIC [5]: 0.05 µg/mL (≈ 0.0608 µM); MIC [6]: 0.05 µg/mL (≈ 0.0608 µM); MIC [7]: 0.05 µg/mL (≈ 0.0608 µM); Activity [8]: inactive; MIC [9]: >240 µg/mL; MIC [10]: 0.05 µg/mL (≈ 0.0608 µM); MIC [11]: >240 µg/mL; MIC [12]: >240 µg/mL; MIC [13]: >240 µg/mL; MIC [14]: 0.05 µg/mL (≈ 0.0608 µM); MIC [15]: 0.05 µg/mL (≈ 0.0608 µM); MIC [16]: 0.05 µg/mL (≈ 0.0608 µM); MIC [17]: >240 µg/mL; MIC [18]: > 240 µg/mL
